MrgX1 allo act: human MrgX1 positive allosteric modulation, primary screen; MrgX1-HEK293, Fluo-4 calcium flux, FDSS; hits give high values; 0.63% of 310,000 active; Q96LB2; AID 588675; B-score at 10 µM;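 active = plate-corrected calcium response at least 3 library SD above typical, normal starting fluorescence, not activating the receptor alone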;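 note: compound read alongside a low EC10 to EC30 dose of BAM8-22 agonist; peak minus trough fluorescence over baseline measured at the second addition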
Target sequence (Q96LB2 whole entry, looked up): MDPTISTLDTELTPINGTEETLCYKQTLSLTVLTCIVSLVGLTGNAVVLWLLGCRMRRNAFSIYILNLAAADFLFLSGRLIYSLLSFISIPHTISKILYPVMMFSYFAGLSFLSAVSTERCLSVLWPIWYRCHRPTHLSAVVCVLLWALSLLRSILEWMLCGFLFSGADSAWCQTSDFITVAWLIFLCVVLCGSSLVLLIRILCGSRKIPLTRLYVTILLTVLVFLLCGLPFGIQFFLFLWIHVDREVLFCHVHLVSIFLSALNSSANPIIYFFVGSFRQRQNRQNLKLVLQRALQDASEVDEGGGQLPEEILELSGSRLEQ
RGS4 inh: human RGS4 inhibition. P49798. HEK293 M3R/RGS4 inducible, Fluo-4 calcium flux; hits give high values; triggered by carbachol at its EC20. B-score at 10 µM. 0.45% of 310,000 active;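 active = B-score, a plate-corrected calcium signal, over three deviations above library mean, with baseline fluorescence within five deviations of library mean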;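 note: RGS4 expression induced by doxycycline in cells with stable M3 receptor; B-score is computed from the integrated fluorescence ratio over baseline after carbachol; higher B-score means a larger calcium signal and so more RGS4 inhibition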
Target sequence (P49798 whole entry, looked up): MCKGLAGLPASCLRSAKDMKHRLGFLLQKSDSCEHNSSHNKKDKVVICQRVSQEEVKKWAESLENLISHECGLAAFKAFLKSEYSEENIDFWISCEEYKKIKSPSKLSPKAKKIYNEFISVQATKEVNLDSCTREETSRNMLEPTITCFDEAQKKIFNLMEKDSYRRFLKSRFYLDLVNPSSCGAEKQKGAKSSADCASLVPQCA
MrgX1 antagonist: human MrgX1 receptor antagonism, primary screen. MRGX1-HEK293 calcium flux, Fluo-4, BAM8-22 antagonism; hits give low values. AID 588676. B-score at 10 µM. 1.3% of 310,000 active. Q96LB2;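 active = calcium-response B-score plate-corrected more than 3 library SD below zero, starting fluorescence within 5 deviations, no agonist response on first addition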;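 note: peak minus trough fluorescence over baseline after final BAM8-22 challenge near maximal dose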
MrgX1 ag: human MrgX1 receptor agonism, primary screen; B-score at 10 µM; AID 588627; 0.44% of 310,000 active; MrgX1-HEK293 cells, Fluo-4 calcium fluorescence, agonist mode; hits give high values;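 active = calcium response B-score plate-corrected fluorescence ratio at least 3 library SD, with starting fluorescence B-score inside 5 SD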
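Material: MrgX1-expressing HEK293 cells / Dosing: compound as first of three additions / Incubation: overnight seeding, then 1 h dark dye loading / Signal: Fluo-4 NW calcium fluorescence / Evaluation: B-scored fluorescence response ratio / Benchmarks: positive and negative control wells on each plate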
RGS4 pot: RGS4 potentiation or activation. HEK293 M3R/inducible RGS4, carbachol calcium flux Fluo4; hits give low values. B-score at 10 µM. 0.92% of 310,000 active. AID 463111;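 active = B-score of the integrated calcium signal more than 4 SD below the library mean, with starting fluorescence not abnormally high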;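 note: negative B-score means reduced calcium response which marks RGS4 activation or potentiation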
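Also added: carbachol at ECmax as muscarinic agonist stimulus; Assay system: HEK293 cells with stable M3R and inducible RGS4; Timing: overnight RGS4 induction, 30 min dye load 37 °C, 20 min compound RT; Measured by: Fluo4-AM (2 µM) calcium-flux fluorescence, kinetic read.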
Large screens that a line does not name were inactive. Most compounds without a hit are left out; they make up all but 3.5% or so of the library.

CCOC(=O)C1CCCN(C(=O)C(C)Oc2ccc(Cl)cc2Cl)C1 (configuration not stated)	none
CC12C=CC3(O1)C(C(=O)N(c1ccccc1)C3C(=O)NC1CCCC1)C2C(N)=O (configuration not stated)	none
CC(OC(=O)c1cccc([N+](=O)[O-])c1)C(=O)NCc1ccc2c(c1)OCO2 (configuration not stated)	MrgX1 antagonist -5.9
CCn1c(=O)c(C(=O)NNC(=O)c2ccccc2F)c(O)c2ccccc21	MrgX1 ag 114, RGS4 pot -8.7
O=[N+]([O-])c1ccc(CSc2ncnc3c2ncn3[C@@H]2O[C@H](CO)[C@@H](O)[C@H]2O)cc1	none (no result: RGS4 inh, RGS4 pot)
Cn1c(=O)[nH]c(=O)c2c1nc1n2CC(COc2ccc3ccccc3c2)O1 (configuration not stated)	none
C#CCOCCOCCOCCNc1nc(N2CCN(C(=O)[C@H](Cc3cc4ccccc4[nH]3)n3cc(C(N)CC(C)C)nn3)CC2)nc(N2CCN(C(=O)[C@H](CCC(=O)O)n3cc(C(N)[C@H](C)CC)nn3)CC2)n1 (some centres not stated)	MrgX1 allo act 8.9
CC(C)(C)OC(=O)[C@H](Cc1ccccc1)NC(=O)c1nc[nH]c1C(=O)N1CCN(C(=O)OC(C)(C)C)CC1	none
COc1cccc(N2CCN(C(=O)c3ccc(Cl)c(NC4=NC5CS(=O)(=O)CC5S4)c3)CC2)c1 (configuration not stated)	none
CCOC(=O)C1CCCN(C(c2ccccn2)c2c(C)[nH]c3ccccc23)C1 (configuration not stated)	RGS4 pot -8.36
Cc1cc(C)c(C)c(S(=O)(=O)N2CCC(C(=O)OCC(=O)N3c4ccccc4NC(=O)C3(C)C)CC2)c1C	RGS4 pot -7
CC1CCN(CC(=O)Nc2ccc(S(=O)(=O)N3CCCCC3)cc2)CC1	none
O=C(O)c1ccc2c(c1)OCCCO2	none
O=C(O)c1ccc(CSc2nc(-c3ccccc3)cc(C(F)(F)F)n2)cc1	none
CC1=NN(c2ccc(Br)cc2)C(=O)/C1=C/c1cccs1	MrgX1 allo act 13.9
CN(C(=S)Nc1ccc(SC(F)F)cc1)C(c1ccccc1)c1ccccc1	RGS4 pot -7.4
CCOc1cccc(CN(CC)CC2CCCN(CCc3cccc(OC)c3)C2)c1O (configuration not stated)	none
N#CC1=C(N)SC(N)=C(C#N)C1c1c(Cl)cccc1Cl	MrgX1 ag 42
Nc1nc(-c2ccccc2)c(-c2ccccc2)n1N	MrgX1 allo act 9.35
CCOC(=O)CN1N=C(c2ccc(C)cc2)CCC1=O	none
O=C(NCc1ccccn1)C1CCCN(Cc2cnn(-c3ccccc3)c2-n2cccc2)C1 (configuration not stated)	RGS4 pot -7.3
Cc1ccc(-c2cc(C(=O)Nc3ccccn3)c3ccccc3n2)o1	MrgX1 antagonist -5.13
Cc1cc(C)nc(N2CCC(C(=O)NNC(=O)c3ccc(Cl)cc3)CC2)n1	none
CCCCCCCCCCCC(=O)c1c(O)cccc1O	RGS4 pot -9.2
COc1ccc(CCNC(=O)CN(c2cc([N+](=O)[O-])ccc2OC)S(C)(=O)=O)cc1	MrgX1 antagonist -5.06
C=CCNc1ncnc2c1[nH]c1ccccc12	none
COc1ccccc1C(=O)COC(=O)c1ccccc1OCC(=O)Nc1ccc(SC(F)F)cc1	RGS4 pot -7.85
CNC(=O)/C(C#N)=C/c1ccc(-c2ccc(OC)cc2[N+](=O)[O-])o1	MrgX1 antagonist -5.2
CC1(C)CC2CC(C)(CN2S(=O)(=O)c2ccc(C(=O)Nc3cc(S(=O)(=O)N4CCOCC4)ccc3Cl)cc2)C1 (configuration not stated)	RGS4 pot -7.22
O=C(Nc1ccc(Cl)c(Cl)c1)OCCNC(=O)c1ccncc1	none
O=[N+]([O-])c1ccc(N/N=C/c2cn(-c3ccccc3)nc2-c2ccccc2)cc1	MrgX1 antagonist -4.54
Cc1nn(Cc2ccc(Cl)cc2)c(C)c1NC(=O)CSc1n[nH]c(C)c1[N+](=O)[O-]	MrgX1 antagonist -4.81
C/C(=N\N=C1\NC(=O)C(CC(=O)NCc2ccccc2)S1)C(C)C (configuration not stated)	none
COc1ccc(OC)c(N(CC(=O)N2CCCC2)S(=O)(=O)c2ccc(C)cc2)c1	none
Clc1ccc2c(c1)C(N1CCNCC1)Cc1ccccc1S2 (configuration not stated)	RGS4 pot -7.81
CC(=O)Oc1cccc(N2C(=O)c3cccc4c([N+](=O)[O-])ccc(c34)C2=O)c1	MrgX1 antagonist -8.37
COc1ccc(/C(O)=C/C(=O)C(=O)NNC(=O)c2ccccc2)cc1	none
C(=N\c1nc2ccccc2[nH]1)/c1cccs1	MrgX1 ag 30
COCCNC(=O)c1cc2c(s1)-c1ccc(Cl)cc1SC2	none
C=CC[n+]1c(-c2ccc(OC)c(OC)c2)csc1NNC(=O)Nc1ccccc1	MrgX1 antagonist -4.6
O=S(=O)(Cc1ccccc1)Nc1ccccc1	none
C=CCn1c(SCC(=O)c2cc(C)n(C(C)COC)c2C)nc2sc(C)c(C)c2c1=O (configuration not stated)	RGS4 pot -7.5
O=C(N/C(=C/c1ccco1)C(=O)N1CCCCCC1)c1ccccc1	none
C=CCn1c(C)cc(C(=O)CN2NS(=O)(=O)c3ccccc3C2=O)c1C	MrgX1 allo act 7.1
COc1ccc(CC(=O)Nc2cccc(S(=O)(=O)N3CCCCCC3)c2)cc1OC	none
CC(C)=CCN1CCN(Cc2cccnc2)CC1CCO (configuration not stated)	none
COc1cc(NC(=O)c2cc3cccc(OC)c3o2)cc(C(=O)Nc2cccc(C(F)(F)F)c2)c1	MrgX1 antagonist -5.18, RGS4 pot -8.21
CCOC(=O)c1sc(=S)n(-c2ccccc2)c1N	none
O=C(CC1C(=O)NCCN1C(=O)Nc1ccccc1)Nc1cc(Cl)ccc1Cl (configuration not stated)	none
COc1ccc(-n2nc(C(=O)N3CCCCC3)c(C)c(C#N)c2=O)cc1	MrgX1 antagonist -5.83
COC(=O)c1ccc(NC(=O)CNS(=O)(=O)c2cccs2)cc1	none
CC1(C)N=C(SCC(=O)Nc2ccc(Cl)cc2)C(c2ccc(Cl)cc2)=N1	RGS4 pot -7.95
Cc1ccc(Nc2nc(N)nc(CN3CCN(C)CC3)n2)cc1	RGS4 pot -7.15
COc1ccc(OC)c(NC(=O)C2=C(C)NC(=O)NC2c2cccs2)c1 (configuration not stated)	none
NCCCC(=O)N1c2ccccc2Sc2ccccc21	RGS4 pot -7
C[C@@]12C(=O)Nc3cc(Cl)ccc3C(=O)N1[C@H]1c3cc(Br)ccc3OC[C@@H]1[C@@H]2c1ccccc1	none (no result: RGS4 inh, RGS4 pot)
O=C(O)/C=C/c1cn(-c2ccccc2)nc1-c1ccc(-c2ccc([N+](=O)[O-])cc2)o1	MrgX1 antagonist -4.56
CCOc1cnc(-c2ccc(Cl)cc2)o1	none
CCOC(=O)C(Cc1c[nH]c2ccccc12)NC(=O)c1ccccc1Br (configuration not stated)	none
CCOC(=O)c1c(CN(C)C)n(-c2ccc(C)cc2)c2cc(Br)c(O)cc12	none
CS(=O)(=O)N(CC(=O)Nc1ccc(F)c(F)c1)c1cccc([N+](=O)[O-])c1	MrgX1 allo act 8.55
CCC[n+]1c2ccccc2cc2ccccc21	MrgX1 ag 26.5

Assay outcomes as filed in PubChem BioAssay.
